Source: ChEMBL document CHEMBL4152262, “Design, synthesis and evaluation of novel multi-target-directed ligands for treatment of Alzheimer's disease based on coumarin and lipoic acid scaffolds” (Eur J Med Chem, 2018)
pIC50: −log10 of the molar value.

Experiments:
[1] = test system: PC-12; experiment: Neuroprotection against H2O2-induced cell death in rat PC12 cells assessed as cell viability at 5 uM preincubated for 3 hrs followed by H2O2 stimulation measured after 2 hrs by MTT assay (reference value: 25.2 to 41.8%); assay type: functional; conditions: read-out: Activity
[2] = test system: PC-12; experiment: Neuroprotection against H2O2-induced cell death in rat PC12 cells assessed as cell viability at 0.1 uM preincubated for 3 hrs followed by H2O2 stimulation measured after 2 hrs by MTT assay (reference value: 25.2 to 41.8%); assay type: functional; conditions: read-out: Activity
[3] = test system: PC-12; experiment: Neuroprotection against H2O2-induced cell death in rat PC12 cells assessed as cell viability at 1 uM preincubated for 3 hrs followed by H2O2 stimulation measured after 2 hrs by MTT assay (reference value: 25.2 to 41.8%); assay type: functional; conditions: read-out: Activity
[4] = target: Cholinesterase (Equus caballus, UniProt P81908); experiment: Inhibition of equine serum BuChE using butyrylthiocholine iodide as substrate pretreated for 5 mins followed by substrate addition by Ellman's method
Cholinesterase, sequence (P81908 whole entry): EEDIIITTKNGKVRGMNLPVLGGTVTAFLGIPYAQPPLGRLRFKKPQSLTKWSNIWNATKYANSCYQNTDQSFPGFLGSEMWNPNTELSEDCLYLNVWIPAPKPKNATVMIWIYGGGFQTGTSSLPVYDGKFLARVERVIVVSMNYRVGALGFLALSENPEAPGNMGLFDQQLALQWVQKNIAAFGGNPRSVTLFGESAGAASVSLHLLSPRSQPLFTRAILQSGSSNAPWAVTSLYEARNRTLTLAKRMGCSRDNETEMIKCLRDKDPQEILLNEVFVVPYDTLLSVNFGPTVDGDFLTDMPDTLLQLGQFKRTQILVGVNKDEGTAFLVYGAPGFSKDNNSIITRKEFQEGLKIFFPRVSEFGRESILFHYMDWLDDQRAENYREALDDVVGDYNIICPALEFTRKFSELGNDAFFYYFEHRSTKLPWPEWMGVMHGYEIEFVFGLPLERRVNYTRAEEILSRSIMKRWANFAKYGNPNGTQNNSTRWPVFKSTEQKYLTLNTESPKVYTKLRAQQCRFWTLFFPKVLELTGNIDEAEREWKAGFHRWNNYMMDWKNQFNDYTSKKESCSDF
Summary of the method: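 Ellman assay with horse serum BuChE (5 IU/mL) in 0.1 M phosphate buffer pH 8.0 with DTNB. Compound was preincubated with enzyme 5 min, then butyrylthiocholine iodide was added. Absorbance read at 412 nm. IC50 from a log concentration vs % inhibition curve; triplicate runs.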

[5] = target: Acetylcholinesterase (Electrophorus electricus, UniProt O42275); experiment: Inhibition of electric eel AChE using acetylthiocholine iodide as substrate pretreated for 5 mins followed by substrate addition by Ellman's method
Acetylcholinesterase, sequence (O42275 whole entry): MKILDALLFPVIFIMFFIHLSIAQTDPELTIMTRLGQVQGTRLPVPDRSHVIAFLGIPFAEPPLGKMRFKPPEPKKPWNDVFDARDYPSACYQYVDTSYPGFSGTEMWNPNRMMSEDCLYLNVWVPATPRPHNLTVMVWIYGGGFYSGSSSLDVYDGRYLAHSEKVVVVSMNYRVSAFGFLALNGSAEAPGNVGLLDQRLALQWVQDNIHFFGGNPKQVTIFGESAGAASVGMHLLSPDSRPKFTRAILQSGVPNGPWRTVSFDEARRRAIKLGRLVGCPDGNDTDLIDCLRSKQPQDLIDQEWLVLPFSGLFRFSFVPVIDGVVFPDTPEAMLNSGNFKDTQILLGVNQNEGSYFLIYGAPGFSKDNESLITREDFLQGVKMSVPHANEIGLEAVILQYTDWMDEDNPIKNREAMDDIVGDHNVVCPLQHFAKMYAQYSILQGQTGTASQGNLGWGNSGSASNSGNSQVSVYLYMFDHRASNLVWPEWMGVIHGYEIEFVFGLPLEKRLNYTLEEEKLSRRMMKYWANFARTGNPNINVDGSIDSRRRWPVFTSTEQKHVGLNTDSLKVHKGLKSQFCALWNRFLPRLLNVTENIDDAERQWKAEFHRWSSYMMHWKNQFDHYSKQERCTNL

[6] = test system: PC-12; experiment: Neuroprotection against H2O2-induced cell death in rat PC12 cells assessed as cell viability at 20 uM preincubated for 3 hrs followed by H2O2 stimulation measured after 2 hrs by MTT assay (reference value: 25.2 to 41.8%); assay type: functional; conditions: read-out: Activity
[7] = test system: PC-12; experiment: Neuroprotection against H2O2-induced cell death in rat PC12 cells assessed as cell viability at 50 uM preincubated for 3 hrs followed by H2O2 stimulation measured after 2 hrs by MTT assay (reference value: 25.2 to 41.8%); assay type: functional; conditions: read-out: Activity
[8] = test system: PC-12; experiment: Neuroprotection against H2O2-induced cell death in rat PC12 cells assessed as increase in cell viability preincubated for 3 hrs followed by H2O2 stimulation measured after 2 hrs by MTT assay; assay type: functional, cell-based
[9] = Inhibition of soybean 15-LOX assessed as reduction in conversion of linoleic acid to 13-hydroperoxylinoleic acid by spectrophotometric method; design: species or system Glycine max
Summary of the method: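 Soybean lipoxygenase type 1-B (final 167 U/mL) with compound (DMSO stock diluted in 0.1 M phosphate buffer pH 8) and linoleic acid (134 mM in ethanol) at room temperature. Formation of 13-hydroperoxylinoleic acid followed spectrophotometrically at 234 nm.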

[10] = test system: PC-12; experiment: Neuroprotection against H2O2-induced cell death in rat PC12 cells assessed as cell viability at 10 uM preincubated for 3 hrs followed by H2O2 stimulation measured after 2 hrs by MTT assay (reference value: 25.2 to 41.8%); assay type: functional; conditions: read-out: Activity

| Structure (SMILES) | viability at 5 µM [1] [%] | viability at 0.1 µM [2] [%] | viability at 1 µM [3] [%] | pIC50 [4] | pIC50 [5] | viability at 20 µM [6] [%] | viability at 50 µM [7] [%] | Activity [8] | pIC50 [9] | viability at 10 µM [10] [%] |
| --- | --- | --- | --- | --- | --- | --- | --- | --- | --- | --- |
| O=C(CCCCC1CCSS1)NCc1cn(CCCCCOc2ccc3cc(-c4ccc(Br)cc4)c(=O)oc3c2)nn1 (centres undefined) | 45.7 | 41.8 | 43.7 | < 4.00 | < 4.00 | 52.3 | 53.6 | Dose-dependent effect | < 4.00 | 48.4 |
| O=C(CCCCC1CCSS1)NCc1cn(CCCOc2ccc3cc(-c4ccccc4)c(=O)oc3c2)nn1 (centres undefined) | 29.8 | 33.9 | 31.9 | < 4.00 | < 4.00 | 27.2 | 23.1 | – | < 4.00 | 29.1 |
| O=C(CCCCC1CCSS1)NCc1cn(CCCOc2ccc3cc(-c4ccc(Cl)cc4)c(=O)oc3c2)nn1 (centres undefined) | 60.6 | 40.9 | 49.3 | < 4.00 | < 4.00 | 75.6 | 79.4 | Dose-dependent effect | < 4.00 | 67.8 |
| O=C(CCCCC1CCSS1)NCc1cn(CCCOc2ccc3cc(-c4ccc(Br)cc4)c(=O)oc3c2)nn1 (centres undefined) | 57.3 | 39.5 | 42.8 | < 4.00 | 4.33 | 69.1 | 74.7 | Dose-dependent effect | < 4.00 | 63.3 |
| COc1ccc(-c2cc3ccc(OCCCCCn4cc(CNC(=O)CCCCC5CCSS5)nn4)cc3oc2=O)cc1OC (centres undefined) | 46.9 | 38.5 | 42.2 | < 4.00 | < 4.00 | 51.9 | 55 | Dose-dependent effect | < 4.00 | 50.5 |
| O=C(CCCCC1CCSS1)NCc1cn(CCCCOc2ccc3cc(-c4ccc(Cl)c(Cl)c4)c(=O)oc3c2)nn1 (centres undefined) | 53.2 | 39.6 | 49.3 | 4.99 | < 4.00 | 62.9 | 69.5 | Dose-dependent effect | < 4.00 | 58.9 |
| O=C(CCCCC1CCSS1)NCc1cn(CCCCCOc2ccc3cc(-c4ccc(Cl)c(Cl)c4)c(=O)oc3c2)nn1 (centres undefined) | 54.8 | 39.7 | 50.6 | 5.11 | < 4.00 | 65.5 | 66.2 | Dose-dependent effect | < 4.00 | 59.4 |
| O=C(CCCCC1CCSS1)NCc1cn(CCCCOc2ccc3cc(-c4ccc(Cl)cc4)c(=O)oc3c2)nn1 (centres undefined) | 52 | 38.8 | 46.2 | 4.28 | < 4.00 | 68.4 | 74.9 | Dose-dependent effect | < 4.00 | 61.8 |
| COc1ccc(-c2cc3ccc(OCCCCCn4cc(CNC(=O)CCCCC5CCSS5)nn4)cc3oc2=O)cc1 (centres undefined) | 41 | 34.5 | 37.1 | < 4.00 | < 4.00 | 49 | 52.8 | Dose-dependent effect | < 4.00 | 45.5 |
| CCOC(=O)c1cc2ccc(OCCCn3cc(CNC(=O)CCCCC4CCSS4)nn3)cc2oc1=O (centres undefined) | 32.4 | 28 | 28.3 | < 4.00 | 4.26 | 42.1 | 49.2 | Dose-dependent effect | < 4.00 | 36.1 |
| COc1ccc(-c2cc3ccc(OCCCCn4cc(CNC(=O)CCCCC5CCSS5)nn4)cc3oc2=O)cc1 (centres undefined) | 44.9 | 32.1 | 36.8 | < 4.00 | < 4.00 | 52.3 | 55.3 | Dose-dependent effect | < 4.00 | 48.6 |
